Source: ChEMBL document CHEMBL4020827, “Targeting Multiple Effector Pathways in Pancreatic Ductal Adenocarcinoma with a G-Quadruplex-Binding Small Molecule” (J Med Chem, 2018)
Activity calls are given as the source filed them. The calls are words filed in the database; no cut-off is given here.

Key:
Mus musculus = experiment: Nephrotoxicity in CD-1 nude mouse xenografted with human MIAPaCa2 cells at 15 mg/kg, iv administered twice weekly for 4 weeks by hematoxylin and eosin staining based assay; type: toxicity, organism-based; details: in vivo, 672 h
[1] = Binding affinity to 5'-FAM/3'-TAMRA labeled KRAS32 promoter G-quadruplex DNA (unknown origin) assessed as change in melting temperature at 1 uM by FRET assay
Outline: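 FRET melting of FAM/TAMRA dual-labelled promoter G4 oligonucleotides, 400 nM, annealed at 95 °C for 10 min in 60 mM potassium cacodylate (pH 7.4) then cooled to RT. Ligand at 1 μM in solution with 50 mM K+. Fluorescence (ex 450–495, em 515–545 nm) read every 0.5 °C over 30–100 °C with a 30 sec hold per step. ΔTm from curve fitting; triplicate measurements.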

A549 = experiment: Growth inhibition of human A549 cells after 96 hrs by SRB assay; type: functional, cell-based; details: A549, 96 h
Outline: (§1)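 Cell lines kept at 37 °C, 5% CO2 in medium with 10% FBS and 2 mM L-glutamine. Compound dissolved in water, filter-sterilised, 10 mM stock diluted into media. Growth read by 96 h sulforhodamine B assay, absorbance at 540 nm. IC50 taken from mean absorbance per concentration as % of untreated wells, >3 individual determinations with standard deviations.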

BXPC-3 = experiment: Growth inhibition of human BxPC3 cells after 96 hrs by SRB assay; type: functional, cell-based; details: BXPC-3, 96 h; outline: as §1
MIA PaCa-2 [2] = experiment: Antitumor activity against human MIAPaCa2 cells xenografted in CD-1 nude mouse assessed as tumor growth inhibition administered twice weekly for 4 weeks; type: functional, cell-based
Outline: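 Female CD-1 nude mice (2-3 months, 20−25 g) given 5 x 10^6 MIA PaCa-2 cells s.c. in right flank in RPMI + Matrigel; dosing began once tumors were established (~13 days, mean 0.05 cm3). Groups of eight received IV doses in saline, twice weekly for 28 days (8 doses), against a saline group. Tumors measured by calliper (length × width × height × π/6) every 3−4 days, to day 62; Student's t test.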

PANC-1 [3] = experiment: Effect on CTBP1 gene expression in human PANC1 cells at 400 nM after 6 hrs by RNA sequence analysis relative to control; type: functional
Outline: (§2)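 PANC-1 (0.35 x 10^6) or MIA PaCa-2 (1.5 x 10^6) cells seeded overnight in 60 mm plates, then exposed to 400 nM compound for 6 or 24 h; untreated cells as controls. Cells were mycoplasma-free and STR-certified. Differential expression by RNA-seq, called at FDR < 0.1.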

PANC-1 [4] = experiment: Effect on MAPK9 gene expression in human PANC1 cells at 400 nM after 6 hrs by RNA sequence analysis relative to control; type: functional
PANC-1 [5] = experiment: Effect on PARD6A gene expression in human PANC1 cells at 400 nM after 6 hrs by RNA sequence analysis relative to control; type: functional
PANC-1 [6] = experiment: Effect on PIK3R2 gene expression in human PANC1 cells at 400 nM after 6 hrs by RNA sequence analysis relative to control; type: functional
PANC-1 [7] = experiment: Effect on PLXNA1 gene expression in human PANC1 cells at 400 nM after 6 hrs by RNA sequence analysis relative to control; type: functional
PANC-1 [8] = experiment: Effect on RPTOR gene expression in human PANC1 cells at 400 nM after 6 hrs by RNA sequence analysis relative to control; type: functional
Outline: (§3)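 RNA-seq: cells seeded overnight in 60 mm plates (PANC-1 0.35 x 10^6, MIA PaCa-2 1.5 x 10^6 cells/well), then exposed to 400 nM compound for 6 or 24 h against untreated controls. Cell lines mycoplasma-free by RNA-capture ELISA and STR-profiled. Differentially expressed genes called at FDR < 0.1.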

PANC-1 [9] = experiment: Effect on TEAD4 gene expression in human PANC1 cells at 400 nM after 6 hrs by RNA sequence analysis relative to control; type: functional; outline: as §3
PANC-1 [10] = experiment: Effect on ULK1 gene expression in human PANC1 cells at 400 nM after 6 hrs by RNA sequence analysis relative to control; type: functional; outline: as §3
MIA PaCa-2 [11] = experiment: Effect on GLI4 gene expression in human MIAPaCa2 cells at 400 nM after 6 hrs by RNA sequence analysis relative to control; type: functional; outline: as §2
MIA PaCa-2 [12] = experiment: Effect on MAPK9 gene expression in human MIAPaCa2 cells at 400 nM after 6 hrs by RNA sequence analysis relative to control; type: functional
MIA PaCa-2 [13] = experiment: Effect on PARD6A gene expression in human MIAPaCa2 cells at 400 nM after 6 hrs by RNA sequence analysis relative to control; type: functional
MIA PaCa-2 [14] = experiment: Effect on SMO gene expression in human MIAPaCa2 cells at 400 nM after 6 hrs by RNA sequence analysis relative to control; type: functional; outline: as §3
PANC-1 [15] = experiment: Effect on CTBP1 gene expression in human PANC1 cells at 400 nM after 24 hrs by RNA sequence analysis relative to control; type: functional; outline: as §2
PANC-1 [16] = experiment: Effect on GLI2 gene expression in human PANC1 cells at 400 nM after 24 hrs by RNA sequence analysis relative to control; type: functional; outline: as §2
PANC-1 [17] = experiment: Effect on PIK3R3 gene expression in human PANC1 cells at 400 nM after 24 hrs by RNA sequence analysis relative to control; type: functional
PANC-1 [18] = experiment: Effect on SHANK2 gene expression in human PANC1 cells at 400 nM after 24 hrs by RNA sequence analysis relative to control; type: functional; outline: as §3
PANC-1 [19] = experiment: Effect on SHC2 gene expression in human PANC1 cells at 400 nM after 24 hrs by RNA sequence analysis relative to control; type: functional; outline: as §3
PANC-1 [20] = experiment: Effect on TEAD2 gene expression in human PANC1 cells at 400 nM after 24 hrs by RNA sequence analysis relative to control; type: functional; outline: as §3
MIA PaCa-2 [21] = experiment: Effect on AKT1S1 gene expression in human MIAPaCa2 cells at 400 nM after 24 hrs by RNA sequence analysis relative to control; type: functional; outline: as §2
MIA PaCa-2 [22] = experiment: Effect on ARF6 gene expression in human MIAPaCa2 cells at 400 nM after 24 hrs by RNA sequence analysis relative to control; type: functional; outline: as §2
MIA PaCa-2 [23] = experiment: Effect on CTBP1 gene expression in human MIAPaCa2 cells at 400 nM after 24 hrs by RNA sequence analysis relative to control; type: functional; outline: as §2
MIA PaCa-2 [24] = experiment: Effect on PRDM16 gene expression in human MIAPaCa2 cells at 400 nM after 24 hrs by RNA sequence analysis relative to control; type: functional
MIA PaCa-2 [25] = experiment: Effect on PRKCZ gene expression in human MIAPaCa2 cells at 400 nM after 24 hrs by RNA sequence analysis relative to control; type: functional
Homo sapiens [26] = species: Homo sapiens; experiment: Stabilization of G-quadruplex DNA in human PANC1 cells assessed as increase in BG4 foci at 400 nM after 6 to 24 hrs by FITC/Cy5/DAPI staining based immunofluorescence assay; type: cell-based
Homo sapiens [27] = species: Homo sapiens; experiment: Stabilization of G-quadruplex DNA in human PANC1 cells assessed as induction of DNA damage at G4 site by measuring increase in colocalization of BG4 and 53BP1 foci at 400 nM after 24 hrs by FITC/Cy5/DAPI staining based immunofluorescence assay relative to control; type: cell-based

What does the source list for `O=C1c2ccc3c4c(c(NCCN5CCCC5)cc(c24)C(=O)N1CCCN1CCOCC1)C(=O)N(CCCN1CCOCC1)C3=O`?
Activity (Mus musculus): Non-Toxic; ΔTm [1]: 9.6 °C; IC50 (A549): 24 nM; IC50 (BXPC-3): 19 nM; TGI (MIA PaCa-2 [2]): Dose-dependent effect; log2FC (PANC-1 [3]): -0.66; log2FC (PANC-1 [4]): -0.28; log2FC (PANC-1 [5]): -0.63; log2FC (PANC-1 [6]): -0.45; log2FC (PANC-1 [7]): -0.84; log2FC (PANC-1 [8]): -0.8; log2FC (PANC-1 [9]): -0.23; log2FC (PANC-1 [10]): 0.19; log2FC (MIA PaCa-2 [11]): -1.71; log2FC (MIA PaCa-2 [12]): -0.09; log2FC (MIA PaCa-2 [13]): -0.83; log2FC (MIA PaCa-2 [14]): -0.34; log2FC (PANC-1 [15]): -0.98; log2FC (PANC-1 [16]): 0.38; log2FC (PANC-1 [17]): -0.54; log2FC (PANC-1 [18]): -0.44; log2FC (PANC-1 [19]): -1.47; log2FC (PANC-1 [20]): 0.21; log2FC (MIA PaCa-2 [21]): -1.09; log2FC (MIA PaCa-2 [22]): -0.54; log2FC (MIA PaCa-2 [23]): -1.17; log2FC (MIA PaCa-2 [24]): -3.39; log2FC (MIA PaCa-2 [25]): -2.01; Activity (Homo sapiens [26]): Active; Activity (Homo sapiens [27]): 50%
